Assay outcomes as filed in PubChem.
Hsp70 act: switches on Hsp70 transcription. activation, % at 10 µM. AID 1203. HeLa Hsp70 promoter luciferase reporter, luminescence; scaled: vehicle 0, proteasome-inhibitor control 100%. 200,000 compounds, 0.04% hits;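 active = activation above the mean across all tested compounds plus 3 SD, cutoff set per campaign, cut at about 5.5% in these data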;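 note: 100% = MG132 at 30 µM as the positive control and 0% = DMSO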
Mdm2 ligase inh: inhibitors of human Mdm2 E3 ubiquitin ligase | cell-based MDM2 ubiquitination luciferase reporter, 2 h; 0 = plate control, 100 = twice control, blank-subtracted | signal enhancement, % at 5 µM | AID 1230 | Q00987 | 210,000 compounds, 0.11% hits;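 active = signal enhancement of 30% or more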;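 note: luminescence tracks abundance of the self-degrading MDM2-luciferase fusion protein; higher signal means inhibition of MDM2 E3 ligase activity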
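Test system: mammalian cells stably expressing self-ubiquitinating, self-degrading MDM2 E3–luciferase fusion; Amount: 2000 cells in each well; Medium: DMEM; Schedule: 4 h settle plus 2 h compound, 37 °C; Technique: SteadyLite luciferase luminescence after 15 min room-temperature reagent incubation; Benchmarks: plate control and blank wells.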
Rad51 HR inh: blocks human Rad51 in homologous recombination. inhibition, % at 10 µM. 200,000 compounds, 0.085% hits. hRad51 DNA strand exchange, fluorescence dequenching. AID 1385;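 active = inhibition above 40% at the single screening dose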;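 note: 0% = DMSO control wells and 100% = blanks with heterologous ssDNA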
Target sequence (Q06609 whole entry, looked up): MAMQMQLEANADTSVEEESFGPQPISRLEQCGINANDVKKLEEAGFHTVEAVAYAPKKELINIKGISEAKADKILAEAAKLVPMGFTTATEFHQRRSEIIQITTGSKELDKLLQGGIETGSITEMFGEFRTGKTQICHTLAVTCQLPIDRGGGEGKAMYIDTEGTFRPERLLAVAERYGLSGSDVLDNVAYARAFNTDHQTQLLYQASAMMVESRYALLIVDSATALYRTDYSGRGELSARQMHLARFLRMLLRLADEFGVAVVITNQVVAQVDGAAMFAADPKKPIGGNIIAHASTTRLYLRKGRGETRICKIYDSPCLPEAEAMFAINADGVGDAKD
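System: human Rad51 nucleoprotein filaments preassembled on unlabelled ssDNA. Reagent: labelled 47-mer dsDNA for strand exchange. Schedule: 30-min compound preincubation and 15-min exchange, both room temperature. Measured by: FRET fluorescence dequenching, excitation 485 nm, emission 520 nm. Read-out: Fluorescence-based percent inhibition, control- and blank-normalised. Benchmarks: plate controls and plate blanks.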
HSF-1 act: increases HSF-1 driven luciferase reporter signal | NIH3T3-HGL HSF-1 luciferase reporter, MG132, 8 h; 100% = twice DMSO control signal | activation, % at 9 µM | 300,000 compounds, 1.7% hits | AID 504408;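 active = mean replicate activation of at least 50% with a set share of replicates each reaching 50%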;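 note: 0% = median of the neutral control wells and 100% = twice that signal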
HSV augment: HSV replication enhancement; maximum fold increase; 220,000 compounds, 0.005% hits; AID 1956; HSV replication augmentation in cells, fold increase; in the data active = maximum fold increase above about 1.5; tested in PC3 cells
HSF1 inhib: HSF1 inhibition | 300,000 compounds, 0.77% hits | NIH3T3-HGL HSE-luciferase, MG132-induced, luminescence 8 h; active compounds read low | activity change, negative = inhibition, % at 7.5 µM (by protocol);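 active = more than half of replicate wells show activity change below -50%, luminescence cut by over half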;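 note: luciferase reports HSF-1 transcriptional activity via heat shock element; 0% = median of DMSO wells and -100% = zero luminescence signal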
Numbers without * were called inactive; i = inactive; nt = no result shown; ! = not confirmed by another sample. Sampled rows, rich in hits. Any-hit rate of the full collection: about 2.6%.

SMILES | Hsp70 act | Mdm2 ligase inh | Rad51 HR inh | HSF-1 act | HSV augment | HSF1 inhib
Cc1ccc(N2C(=O)CC2(C#N)c2ccc(OCc3ccccc3)cc2)cc1 (stereo not drawn) | 0 | -3 | 1 | 27 | i | 10
O=C(CN1CCCCC1)NC(=O)NCc1ccccc1 | 0 | 38* | -1 | nt | i | nt
Cc1cccc(/N=C/c2nc(-c3ccccc3Br)oc2O)n1 | 0 | -14 | 3 | 91* | nt | 45
CCOc1ccccc1NC(=O)CSc1nc(=O)n(CCN2CCOCC2)c2c1CCCC2 | nt | nt | nt | -19 | nt | 0
Cc1ccc(S(=O)(=O)NNC(=O)c2ccc3ccccc3n2)cc1 | nt | nt | nt | 35 | nt | 10
Cc1ccc(NC(=O)C2CCN(S(=O)(=O)c3ccc4c(c3)NC(=O)C(C)S4)CC2)cc1Cl (stereo not drawn) | nt | nt | nt | 8 | nt | 2
Cc1ccc(S(=O)(=O)N2CCN(C(=O)c3c(-c4ccccc4)noc3C)CC2)cc1C | nt | nt | nt | 5 | nt | -2
Cc1ccc(SCCOCCN2CCOCC2)cc1 | nt | nt | nt | -3 | nt | -4
CC(C)CCNC(=O)C(=O)Nc1ccc2c(c1)N(S(=O)(=O)c1cccs1)CCC2 | nt | nt | nt | 39 | nt | 9
CC(=O)c1ccc(OCC(O)CN2CCN(Cc3ccc4c(c3)OCO4)CC2)cc1 (stereo not drawn) | 0 | 9 | -7 | -7 | i | -61*!
N=c1c(C(=O)NCC2CCCO2)cc2c(=O)n3ccccc3nc2n1Cc1ccc(Cl)cc1 (stereo not drawn) | nt | nt | nt | 57* | nt | 8
CC(OC(=O)CN1C(=O)c2ccccc2C1=O)C(=O)NC1CCCC1 (stereo not drawn) | nt | nt | nt | -4 | nt | -5
C=CCNC(=O)COc1cc(C)cc(C)c1C | 0 | 0 | 3 | -4 | i | -4
COc1cc(NC(=O)c2ccc3c(SCC(=O)O)c4c(nc3c2)CCC4)cc(OC)c1OC | nt | nt | nt | 9 | nt | 4
Cc1c(NC(=O)CN2C(=O)NC(C)(c3ccccc3)C2=O)c(=O)n(-c2ccccc2)n1C (stereo not drawn) | 0 | nt | nt | -7 | i | -4
COCCNC(=O)C(OC(=O)c1cccs1)c1ccccc1 (stereo not drawn) | 0 | 6 | 0 | -63 | i | -55*
Cc1cc(C)n(-c2nc3c(c(=O)[nH]c(=O)n3C)n2Cc2ccc(F)cc2)n1 | 0 | -4 | 66* | -1 | i | -4
c1ccc(Cc2nc3ccccc3o2)cc1 | 0 | 3 | -8 | -84 | i | -81*
CCOC(=O)c1c(-c2ccc(C)o2)csc1NC(=S)NC(=O)c1ccccc1Br | 0 | 6 | 2 | 85* | i | 82
Cc1c(C)c2ccc(OCC(=O)NCCCN3CCCC3=O)cc2oc1=O | nt | nt | nt | -17 | nt | -11
COc1ccc2oc(=O)c(C(=O)N3CCN(C(=O)c4ccccc4)CC3)cc2c1 | nt | nt | nt | 7 | nt | -2
Cc1cc(C(=O)CN2C(=O)NC3(CCCCC3)C2=O)c(C)n1Cc1ccc2c(c1)OCO2 | 0 | -9 | -3 | 28 | i | 30
CC(C)c1ccc2oc(=O)cc(CN3CCCCC3)c2c1 | nt | nt | nt | -62 | nt | -54*
CC(Sc1ccccc1)C(=O)N/N=C/c1ccccc1 (stereo not drawn) | nt | nt | nt | 2 | nt | -3
O=c1[nH][nH]c2cc(=O)n(-c3cccc(C(F)(F)F)c3)nc12 | 0 | -10 | -1 | 52* | i | 8
SMILES | Hsp70 act | Mdm2 ligase inh | Rad51 HR inh | HSF-1 act | HSV augment | HSF1 inhib
O=C(Nc1ccccc1-c1nnc(SCc2ccc(Cl)cc2Cl)o1)c1ccccc1 | 0 | -12 | -5 | -7 | i | 3
CC(C)(C)c1ccc2c(c1)OC(C(=O)N/N=C\c1ccc[nH]1)CO2 (stereo not drawn) | nt | nt | nt | -75 | nt | -73*
COc1ccc(S(=O)(=O)N2CCCC2CNC(=O)C(=O)NCc2ccccn2)cc1 (stereo not drawn) | nt | nt | nt | 2 | nt | -2
COc1ccc(-c2[nH]ncc2CN2CCN(C(=O)c3ccco3)CC2)cc1F | 0 | -1 | nt | 2 | i | -7
O=C(CSc1n[nH]c(=O)[nH]c1=O)c1ccccc1 | 0 | -6 | 7 | 9 | i | 3
O=C(COC(=O)c1ccccc1Nc1ccc(SC(F)F)cc1)NC1CC1 | 0 | -3 | 5 | 79* | i | 53
Cc1cc(NC(=O)C2C3C(=O)N(Cc4ccc(Cl)cc4)C(C(=O)NC(C)(C)C)C34C=CC2(C)O4)no1 (stereo not drawn) | 0 | -8 | nt | -64 | nt | -55*
O=C(NCc1ccco1)c1cc(-c2ccccc2)on1 | 0 | -8 | -3 | 50 | i | 10
CC1CCCCN1CC(=O)Nc1ccccc1Sc1ccccc1 (stereo not drawn) | 0 | 2 | -5 | -67 | i | -59*
C/C(=N/NC(=O)c1ccc(Br)o1)c1cccc(NC(=O)c2ccc(F)cc2)c1 | nt | nt | nt | 17 | nt | 21
COc1cccc(C(=O)NC2CCCC2)c1 | 0 | -22 | -137 | 70* | i | 25
COc1ccc(N(C(=O)CCl)C(C(=O)NCCc2ccccc2)c2cccs2)cc1Cl (stereo not drawn) | 0 | nt | nt | 18 | i | 14
Clc1ccc(-c2ncc3ccccn23)cc1 | 0 | -22 | -18 | 63* | i | 38
CN(C)C(CN=C1NS(=O)(=O)c2ccccc21)c1ccco1 (stereo not drawn) | 0 | -13 | 13 | -1 | i | 5
CCCCCn1c(SCc2cccc(C)c2)nc2c1c(=O)[nH]c(=O)n2C | nt | -1 | 1 | 60* | i | 27
COc1cc(/C=N/Nc2nc3ccccc3[nH]2)cc(OC)c1O | 0 | -11 | 3 | 149* | i | 146
CC(NC(=O)c1cc(-c2ccccc2)nc2ccccc12)C1CCCO1 (stereo not drawn) | 0 | -3 | nt | 52* | i | 7
NC(=O)Nc1ccc(C(=O)OCC(=O)Nc2ccc(Cl)cn2)cc1 | nt | -11 | 2 | 2 | i | -3
O=C(O)COn1c(-c2ccccc2)nc2ccc(Cl)cc21 | 0 | -37 | 16 | 6 | i | 0
CC1=NN(c2ccc(C)cc2)C(=O)/C1=C\C=C\c1ccccc1 | 0 | 52* | 7 | 14 | i | 7
N#Cc1ccccc1NC(=O)COc1ccc2c(c1)OCO2 | nt | nt | nt | 88* | nt | 41
O=C(N=Nc1c(O)n(Cc2ccccc2)c2ccccc12)c1ccc(O)cc1 | 0 | -3 | -1 | 62* | i | 51
Cc1ccc(C(=O)O/N=C(\N)Cc2cccc3ccccc23)cc1 | nt | nt | nt | 64* | nt | 17
COc1ccc(CCNC(=O)c2cc3c(=O)n(C)c4ccccc4c3n2C)c(OC)c1 | nt | -1 | 13 | -5 | i | -2
CC(C)(Oc1ccc(Cl)cc1)C(=O)Nc1ccc(S(=O)(=O)Nc2ncccn2)cc1 | nt | nt | nt | 10 | nt | 2
Cc1cc(SC#N)cc(C)c1NC(=O)CCl | 0 | -14 | -11 | 136* | i | 126
Cc1ccccc1NC1=C/C(=N\S(=O)(=O)c2cccs2)c2ccccc2C1=O | 0 | nt | -2 | -95 | i | -95*
COc1ccc(-c2nc(-c3ccccc3)c(-c3cccs3)[nH]2)cc1OC | 0 | 5 | -53 | 51* | i | 16
Cc1nc2scc(C)n2c(=O)c1S(=O)(=O)N1CCN(c2cccc(C(F)(F)F)c2)CC1 | nt | nt | nt | -70 | nt | -65*
CS(=O)(=O)c1ccc(C(=O)OCc2nnc(-c3ccc(Cl)cc3)o2)cc1[N+](=O)[O-] | 0 | -15 | -5 | -95 | i | -96*
